Assay results collected from several papers.
Protocols differ between the studies behind these lines.
Target: Dual specificity tyrosine-phosphorylation-regulated kinase 1B (DYRK1B, Homo sapiens, UniProt Q9Y463)
Technique: competition with immobilised ligand

| Structure (SMILES) | effect on | tested at | remaining binding [%] |
| --- | --- | --- | --- |
| N#Cc1ccccc1CSc1nnc2c(n1)[nH]c1ccccc12 | binding | 10 µM | 74 |
| O=C(c1ccc(Nc2ncc(Cl)c(-c3ccc(Cl)s3)n2)cc1)N1CCC(N2CCCC2)CC1 | binding | 1 µM | 33 |
| C[C@@H](c1ccc(-n2cnc3c(N)ncnc32)cc1)N1CCc2nn(C)c(Cc3ccccc3)c2C1=O | binding | 0.1 µM | 91 |
| O=C(N[C@H]1CCCCC/C=C\C2C[C@@]2(C(=O)O)NC(=O)[C@@H]2C[C@@H](Oc3ccncc3)CN2C1=O)OC1CCCC1 (stereo partly drawn) | cell-free assay | 1 µM | 46 |
| O=C(NCCCN1CCOCC1)c1ccc(Nc2nccc(-c3cc4ccccc4s3)n2)cc1 | binding | 1 µM | 92 |
| O=C(Nc1c[nH]nc1C(=O)NC1CCNCC1)c1cc(F)cc(F)c1 | binding | 1 µM | 100 |
| O=C(c1ccc(Nc2ncc(Cl)c(-c3cc4ccccc4s3)n2)cc1)N1CCC(N2CCCC2)CC1 | binding | 1 µM | 18 |
| C=CC(=O)N1CCC(C(=O)NCC(=O)N2CCN(c3nc(-c4cnc(N)nc4C(F)F)nc(N4CCOCC4)n3)CC2)CC1 | binding | 1 µM | 98 |
| COc1cnc(Nc2cccc(S(N)(=O)=O)c2)nc1N1CCN(c2ccccc2)C(=O)C1 | binding | 1 µM | 91 |
| CCC(=O)N[C@@H]1CC[C@H](C(=O)N(C)c2ccc(-c3nc4ccccc4o3)cc2)C1 | cell-free assay | 1 µM | 36 |
| COc1cnc(Nc2cccc(S(N)(=O)=O)c2)nc1N1CCN(c2ccccc2)CC1 | binding | 1 µM | 100 |
| Cc1cc(-n2nc(Cc3cc(F)cc(C(F)(F)F)c3)nc2C)ccc1C(N)=O | cell-free assay | 1 µM | 100 |
| COc1ncc2cc3ccccc3nc2c1C#N | cell-free assay | 5 µM | 81 |
| COc1ccc2c(c1)O[C@H](c1ccc(OC)c(OC)c1)C[C@@H]2NC(=O)C1(c2ccc3c(c2)OC(F)(F)O3)CC1 | cell-free assay | 1 µM | 91 |
| CC(C)(C)c1ccc(-c2nc(CBr)nn2-c2cccc(O)c2)cc1 | cell-free assay | 10 µM | 78 |
